Reference: ChEMBL document CHEMBL1128678, “Preparation of 18F-labeled muscarinic agonist with M2 selectivity” (J Med Chem, 1995)
Several values for one entry are separate records, joined by “and”; a condition that tells them apart may be missing. Identical values can stand only once.

How the values were obtained:
Rattus norvegicus [1] = assay: In vivo biodistribution in blood after 120 min of administration in rat; type: ADME, organism-based; details: 2 h
Procedure, shortened: (§1)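 [18F] tracer formulated in PBS with under 10% ethanol; 15 μCi given by tail vein to Sprague-Dawley rats (200–250 g). Groups of five sacrificed at 15, 60 or 120 min. Brain dissected into 11 regions, with blood, heart, bone and lung also collected. Tissues weighed and counted, and % ID/g calculated; n = 5 or 6.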

Rattus norvegicus [2] = assay: In vivo biodistribution in blood after 15 min of administration in rat; type: ADME, organism-based; details: 0.25 h; procedure, shortened: as §1
Rattus norvegicus [3] = assay: In vivo biodistribution in blood after 60 min of administration in rat; type: ADME, organism-based; details: 1 h; procedure, shortened: as §1
Rattus norvegicus [4] = assay: In vivo biodistribution in blood at 60 min for no inhibitor was co-injected in rat; type: ADME, organism-based; details: 1 h
Rattus norvegicus [5] = assay: In vivo biodistribution in bone after 120 min of administration in rat; type: ADME, organism-based, Bone element; details: 2 h; procedure, shortened: as §1
Rattus norvegicus [6] = assay: In vivo biodistribution in LT-THAL after 120 min of administration in rat; type: ADME, organism-based; details: 2 h; procedure, shortened: as §1
Rattus norvegicus [7] = assay: In vivo biodistribution in LT-THAL after 60 min of administration in rat; type: ADME, organism-based; details: 1 h; procedure, shortened: as §1
Rattus norvegicus [8] = assay: In vivo biodistribution in LT-THAL at 60 min for no inhibitor was co-injected in rat; type: ADME, organism-based; details: 1 h
Rattus norvegicus [9] = assay: In vivo biodistribution in MEDULL after 120 min of administration in rat; type: ADME, organism-based; details: 2 h; procedure, shortened: as §1
Rattus norvegicus [10] = assay: In vivo biodistribution in MEDULL after 15 min of administration in rat; type: ADME, organism-based; details: 0.25 h; procedure, shortened: as §1
Rattus norvegicus [11] = assay: In vivo biodistribution in MEDULL after 60 min of administration in rat; type: ADME, organism-based; details: 1 h; procedure, shortened: as §1
Rattus norvegicus [12] = assay: In vivo biodistribution in PONS after 120 min of administration in rat; type: ADME, organism-based; details: 2 h; procedure, shortened: as §1
Rattus norvegicus [13] = assay: In vivo biodistribution in PONS after 15 min of administration in rat; type: ADME, organism-based; details: 0.25 h; procedure, shortened: as §1
Rattus norvegicus [14] = assay: In vivo biodistribution in PONS after 60 min of administration in rat; type: ADME, organism-based; details: 1 h; procedure, shortened: as §1
Rattus norvegicus [15] = assay: In vivo biodistribution in LT-CTX after 120 min of administration in rat; type: ADME, organism-based; details: 2 h; procedure, shortened: as §1
Rattus norvegicus [16] = assay: In vivo biodistribution in LT-CTX after 15 min of administration in rat; type: ADME, organism-based; details: 0.25 h; procedure, shortened: as §1
Rattus norvegicus [17] = assay: In vivo biodistribution in LT-CTX after 60 min of administration in rat; type: ADME, organism-based; details: 1 h; procedure, shortened: as §1
Rattus norvegicus [18] = assay: In vivo biodistribution in LT-CTX at 60 min for no inhibitor was co-injected in rat; type: ADME, organism-based; details: 1 h
Rattus norvegicus [19] = assay: In vivo biodistribution in LT-HIPP after 120 min of administration in rat; type: ADME, organism-based; details: 2 h; procedure, shortened: as §1
Rattus norvegicus [20] = assay: In vivo biodistribution in LT-HIPP after 15 min of administration in rat; type: ADME, organism-based; details: 0.25 h; procedure, shortened: as §1
Rattus norvegicus [21] = assay: In vivo biodistribution in LT-HIPP after 60 min of administration in rat; type: ADME, organism-based; details: 1 h; procedure, shortened: as §1
Rattus norvegicus [22] = assay: In vivo biodistribution in LT-HIPP at 60 min for no inhibitor was co-injected in rat; type: ADME, organism-based; details: 1 h
Rattus norvegicus [23] = assay: In vivo biodistribution in LT-STR after 120 min of administration in rat; type: ADME, organism-based; details: 2 h; procedure, shortened: as §1
Rattus norvegicus [24] = assay: In vivo biodistribution in LT-STR after 15 min of administration in rat; type: ADME, organism-based; details: 0.25 h; procedure, shortened: as §1
Rattus norvegicus [25] = assay: In vivo biodistribution in LT-STR after 60 min of administration in rat; type: ADME, organism-based; details: 1 h; procedure, shortened: as §1
Rattus norvegicus [26] = assay: In vivo biodistribution in LT-STR at 60 min for no inhibitor was co-injected in rat; type: ADME, organism-based; details: 1 h
Rattus norvegicus [27] = assay: In vivo biodistribution in CBLL after 120 min of administration in rat; type: ADME, organism-based; details: 2 h; procedure, shortened: as §1
Rattus norvegicus [28] = assay: In vivo biodistribution in CBLL after 15 min of administration in rat; type: ADME, organism-based; details: 0.25 h; procedure, shortened: as §1
Rattus norvegicus [29] = assay: In vivo biodistribution in CBLL after 60 min of administration in rat; type: ADME, organism-based; details: 1 h; procedure, shortened: as §1
Rattus norvegicus [30] = assay: In vivo biodistribution in CBLL at 60 min for no inhibitor was co-injected in rat; type: ADME, organism-based; details: 1 h
Rattus norvegicus [31] = assay: In vivo biodistribution in lung after 60 min of administration in rat; type: ADME, organism-based; details: 1 h; procedure, shortened: as §1
Rattus norvegicus [32] = assay: In vivo biodistribution in lung at 60 min for no inhibitor was co-injected in rat; type: ADME, organism-based; details: 1 h
Procedure, shortened: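 [18F]tracer formulated in phosphate-buffered saline (<10% ethanol), 15 μCi injected via tail vein into Sprague-Dawley rats (200–250 g); no inhibitor co-injected. Animals sacrificed in groups of five at 60 min postinjection. Lung sample collected, weighed, counted for activity, and % ID/g calculated (n = 5 or 6).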

Rattus norvegicus [33] = assay: In vivo biodistribution in heart at 60 min as a function of 5 nM of (R,R) IQNB (inhibitor) in rat; type: ADME, organism-based; details: 1 h
Rattus norvegicus [34] = assay: In vivo biodistribution in heart at 60 min for no inhibitor was co-injected in rat; type: ADME, organism-based; details: 1 h
Rattus norvegicus [35] = assay: In vivo biodistribution in lung after 120 min of administration in rat; type: ADME, organism-based; details: 2 h; procedure, shortened: as §1
Rattus norvegicus [36] = assay: In vivo biodistribution in lung after 15 min of administration in rat; type: ADME, organism-based; details: 0.25 h; procedure, shortened: as §1
[37] = In vivo biodistribution in bone at 60 min for no inhibitor was co-injected in rat; type: ADME, organism-based, Bone element; details: 1 h
[38] = In vivo biodistribution in heart after 120 min of administration.; type: ADME, organism-based; details: 2 h; procedure, shortened: as §1
Rattus norvegicus [39] = assay: In vivo biodistribution in heart after 15 min of administration in rat; type: ADME, organism-based; details: 0.25 h; procedure, shortened: as §1
Rattus norvegicus [40] = assay: In vivo biodistribution in heart after 60 min of administration in rat; type: ADME, organism-based; details: 1 h; procedure, shortened: as §1
Rattus norvegicus [41] = assay: In vivo biodistribution in heart at 60 min as a function of 500 nM of (R,S) -fluoromethyl QNB(inhibitor) in rat; type: ADME, organism-based; details: 1 h
Rattus norvegicus [42] = assay: In vivo biodistribution in bone after 15 min of administration in rat; type: ADME, organism-based, Bone element; details: 0.25 h; procedure, shortened: as §1
Rattus norvegicus [43] = assay: In vivo biodistribution in bone after 60 min of administration in rat; type: ADME, organism-based, Bone element; details: 1 h; procedure, shortened: as §1
Rattus norvegicus [44] = assay: In vivo biodistribution in LT-CTX at 60 min for no inhibitor was co-injected co-injected in rat; type: ADME, organism-based; details: 1 h
Rattus norvegicus [45] = assay: In vivo biodistribution in MEDULL at 60 min for no inhibitor was co-injected in rat; type: ADME, organism-based; details: 1 h
[46] = target: T1, Muscarinic acetylcholine receptor M2 (Rattus norvegicus, UniProt P10980); assay: In vitro binding affinity towards Muscarinic acetylcholine receptor M2 was determined by measuring its ability to displace [3H]-AF-DX 384 from rat heart membranes; set-up: species or system Membrane
T1 sequence (P10980 whole entry): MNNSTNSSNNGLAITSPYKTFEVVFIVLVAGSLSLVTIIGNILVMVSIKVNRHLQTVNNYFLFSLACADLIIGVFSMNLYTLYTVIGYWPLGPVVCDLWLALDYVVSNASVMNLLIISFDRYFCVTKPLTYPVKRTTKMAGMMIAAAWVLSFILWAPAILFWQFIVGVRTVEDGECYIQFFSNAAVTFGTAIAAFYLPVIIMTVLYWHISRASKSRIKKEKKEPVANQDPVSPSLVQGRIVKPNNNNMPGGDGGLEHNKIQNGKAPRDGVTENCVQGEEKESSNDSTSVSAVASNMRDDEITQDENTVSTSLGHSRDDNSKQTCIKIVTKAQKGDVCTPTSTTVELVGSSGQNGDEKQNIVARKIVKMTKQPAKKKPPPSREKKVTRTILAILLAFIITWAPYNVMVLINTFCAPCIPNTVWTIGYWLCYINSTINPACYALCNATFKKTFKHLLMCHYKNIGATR
Procedure, shortened: (§2)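 Displacement binding performed by NovaScreen. For M1, the tracer was [3H]pirenzepine with bovine striatal membranes. For M2, it was [3H]AF-DX 384 with rat heart membranes. Ki values in nM were calculated by LIGAND analysis.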

[47] = target: T2, Muscarinic acetylcholine receptor M1 (Bos taurus, UniProt Q8WMX0); assay: In vitro binding affinity towards Muscarinic acetylcholine receptor M1 was determined by measuring its ability to displace [3H]pirenzepine from bovine striatal membranes; set-up: species or system Striatum, Membrane; procedure, shortened: as §2
T2 sequence (Q8WMX0 whole entry): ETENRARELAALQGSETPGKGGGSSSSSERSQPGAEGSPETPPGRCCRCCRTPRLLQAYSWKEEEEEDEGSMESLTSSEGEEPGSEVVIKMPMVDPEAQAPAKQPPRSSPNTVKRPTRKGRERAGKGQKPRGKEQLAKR

[48] = target: Muscarinic acetylcholine receptor M3 (Cavia porcellus, UniProt Q8VH26); assay: In vitro binding affinity towards Muscarinic acetylcholine receptor M3 was determined by measuring its ability to displace [3H]-N-methyl- Scopolamine from guinea pig ileum; type: tissue-based
Muscarinic acetylcholine receptor M3, sequence (Q8VH26 whole entry): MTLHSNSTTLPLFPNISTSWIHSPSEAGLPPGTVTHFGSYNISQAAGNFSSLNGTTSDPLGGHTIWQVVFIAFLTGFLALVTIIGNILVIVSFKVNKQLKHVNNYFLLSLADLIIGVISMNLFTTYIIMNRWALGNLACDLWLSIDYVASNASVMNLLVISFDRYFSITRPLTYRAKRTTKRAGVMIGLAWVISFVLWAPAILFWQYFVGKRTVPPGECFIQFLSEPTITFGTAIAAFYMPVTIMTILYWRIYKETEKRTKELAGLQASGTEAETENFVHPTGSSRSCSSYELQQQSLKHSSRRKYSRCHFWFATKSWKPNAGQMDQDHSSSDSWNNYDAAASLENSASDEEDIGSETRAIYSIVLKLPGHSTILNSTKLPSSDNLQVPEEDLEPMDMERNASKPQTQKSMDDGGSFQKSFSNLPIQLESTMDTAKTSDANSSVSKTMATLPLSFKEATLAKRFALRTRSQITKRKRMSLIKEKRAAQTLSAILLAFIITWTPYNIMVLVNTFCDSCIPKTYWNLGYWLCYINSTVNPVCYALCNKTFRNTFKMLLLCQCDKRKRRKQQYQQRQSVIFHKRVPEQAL

SMILES: CN1CC=C(c2nsnc2SCCC[18F])CC1
- ID/g (Rattus norvegicus [1]): 0.1%
- ID/g (Rattus norvegicus [2]): 0.181%
- ID/g (Rattus norvegicus [3]): 0.124%
- ID/g (Rattus norvegicus [4]): 0.126% and 0.13% and 0.18%
- ID/g (Rattus norvegicus [5]): 0.993%
- ID/g (Rattus norvegicus [6]): 0.153%
- ID/g (Rattus norvegicus [7]): 0.293%
- ID/g (Rattus norvegicus [8]): 0.413% and 0.45% and 0.56%
- ID/g (Rattus norvegicus [9]): 0.226%
- ID/g (Rattus norvegicus [10]): 0.788%
- ID/g (Rattus norvegicus [11]): 0.438%
- ID/g (Rattus norvegicus [12]): 0.238%
- ID/g (Rattus norvegicus [13]): 0.824%
- ID/g (Rattus norvegicus [14]): 0.385%
- ID/g (Rattus norvegicus [15]): 0.139%
- ID/g (Rattus norvegicus [16]): 1.125%
- ID/g (Rattus norvegicus [17]): 0.368%
- ID/g (Rattus norvegicus [18]): 0.484% and 0.52%
- ID/g (Rattus norvegicus [19]): 0.119%
- ID/g (Rattus norvegicus [20]): 0.826%
- ID/g (Rattus norvegicus [21]): 0.363%
- ID/g (Rattus norvegicus [22]): 0.429% and 0.47% and 0.65%
- ID/g (Rattus norvegicus [23]): 0.123%
- ID/g (Rattus norvegicus [24]): 0.861%
- ID/g (Rattus norvegicus [25]): 0.353%
- ID/g (Rattus norvegicus [26]): 0.448% and 0.46% and 0.64%
- ID/g (Rattus norvegicus [27]): 0.154%
- ID/g (Rattus norvegicus [28]): 0.766%
- ID/g (Rattus norvegicus [29]): 0.285%
- ID/g (Rattus norvegicus [30]): 0.382% and 0.44% and 0.47%
- ID/g (Rattus norvegicus [31]): 0.261%
- ID/g (Rattus norvegicus [32]): 0.372%
- ID/g (Rattus norvegicus [33]): 0.13% and 0.43% and 0.49% and 0.46% and 0.44% and 0.54% and 0.63% and 0.42%
- ID/g (Rattus norvegicus [34]): 0.171%
- ID/g (Rattus norvegicus [35]): 0.156%
- ID/g (Rattus norvegicus [36]): 0.871%
- ID/g [37]: 0.501%
- ID/g [38]: 0.096%
- ID/g (Rattus norvegicus [39]): 0.324%
- ID/g (Rattus norvegicus [40]): 0.121%
- ID/g (Rattus norvegicus [41]): 0.17% and 0.44% and 0.43% and 0.39% and 0.48% and 0.56% and 0.61%
- ID/g (Rattus norvegicus [42]): 0.225%
- ID/g (Rattus norvegicus [43]): 0.762%
- ID/g (Rattus norvegicus [44]): 0.7%
- ID/g (Rattus norvegicus [45]): 0.529% and 0.63% and 0.71%

SMILES: CCCSc1nsnc1C1=CCN(C)CC1
- Ki [46]: 1.5 nM
- Ki [47]: 23 nM
- Ki [48]: 163 nM

SMILES: CN1CCC=C(c2nsnc2SCCF)C1
- Ki [46]: 1.8 nM
- Ki [47]: 25 nM
- Ki [48]: > 10000 nM

SMILES: CN1CCC=C(c2nsnc2SCCCF)C1
- Ki [46]: 2.2 nM
- Ki [47]: 7.4 nM
- Ki [48]: 79.7 nM

SMILES: CN1CCC=C(c2nsnc2SCCCCCF)C1
- Ki [46]: 6.3 nM
- Ki [47]: 2.3 nM
- Ki [48]: 160 nM

SMILES: CCCCCSc1nsnc1C1=CCN(C)CC1
- Ki [46]: 4 nM
- Ki [47]: 36 nM
- Ki [48]: > 10000 nM
